Assay results from PubChem BioAssay AID504383 (The Scripps Research Institute Molecular Screening Center, 2011).
Among all 2,500 compounds or so, about 1,200 (48%) were called active.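 Rule for the calls: active = mean activation above the low control average plus 3 SD, as set in the primary screen (cut at about 12% in these data); inactive = the rest.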 So high a share suggests a set chosen from earlier hits. Some of the results follow.

Each compound was assayed against Troponin I, cardiac muscle (Homo sapiens) + Troponin T, cardiac muscle (Homo sapiens) + Troponin C, slow skeletal and cardiac muscles (Homo sapiens) (UniProt P19429+P45379+P63316) (assay: calcium sensitizers of cardiac thin filaments – biochemical, IANBD-TnC fluorescence, triplicate, confirmation (AID 504383;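 note: 0% = DMSO at 0.472 mM calcium and 100% = DMSO at 2.9 mM calcium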)). Details: IANBD-labeled cardiac RTF, Ca2+ sensitivity fluorescence; at 7.2 µM; hits give high values; scaled from EC20 to saturating calcium; tested at EC20 calcium, 0.472 mM.
How it was run: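 Assay system: labelled regulated thin filaments / Timing: 15 min at 25 °C / Detection: fluorescence intensity of labelled filaments / Measure: fluorescence gain scaled between EC20 and EC100 calcium controls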

Row | SMILES | activation
1 | Cn1cc(Cl)c(-c2nc3ccccc3[nH]2)n1 | 20.4% (active)
2 | CCOC(=O)C1CCCN(C2=NC(=O)/C(=C/c3ccc(N(C)C)cc3)S2)C1 (centres undefined) | 8.97% (inactive)
3 | CCCc1cc(=O)oc2c3c(cc(OCC(=O)N[C@@H](CSC)C(=O)O)c12)OC(C)(C)CC3 | 42% (active)
4 | CCN(CC)c1ccc2cc(C(=O)Nc3ccccn3)c(=O)oc2c1 | 7.83% (inactive)
5 | C[C@H](CO)N1C[C@H](C)[C@@H](CN(C)C(=O)Nc2ccc(F)cc2)Oc2ccc(NS(C)(=O)=O)cc2C1=O | 9.89% (inactive)
6 | Cn1nnc(NC(=S)NC(=O)/C=C/c2ccco2)n1 | 4.19% (inactive)
7 | Cc1nn(-c2ccccc2)c(Cl)c1C(=O)NC1CCCCC1 | 20.7% (active)
8 | Cc1ccc(N2CN(Cc3cccnc3)CNC2=S)cc1 | 13.6% (active)
9 | CC(CCc1ccc(O)cc1)NCCC(c1ccccc1)c1ccccc1 (centres undefined) | 48.6% (active)
10 | CCN(C(=O)c1cc2ccccc2oc1=O)c1ccccc1 | 8.22% (inactive)
11 | COc1ccc(Cl)cc1NC(=O)CN(C)C(=O)COc1ccccc1F | 4.03% (inactive)
12 | Cc1ccccc1Nc1nnc(SCC(=O)c2cc3ccccc3o2)s1 | 6.8% (inactive)
13 | O=C(Nc1cccc2c1N(C(=O)c1ccco1)CCC2)c1ccco1 | 25.9% (active)
14 | Cc1ccc[n+](-c2nc3ccccc3nc2[N-]S(=O)(=O)c2ccccc2)c1 | 55.5% (active)
15 | CN(C)c1ccc(/C=C2\CCC/C(=C\c3ccccc3)C2=O)cc1 | 0.5% (inactive)
16 | O=c1[nH]c2ccccc2nc1/C=C(\O)c1cccs1 | 11.4% (inactive)
17 | O/C=c1\ccc2cccc3nc(C(F)(F)F)nc1c23 | 5010% (active)
18 | Cc1sc2nc(COC(=O)c3cccc(S(=O)(=O)N(C)c4ccccc4)c3)[nH]c(=O)c2c1C | 2.91% (inactive)
19 | O=C(COC(=O)c1ccc(O)cc1)Nc1ccc2c(c1)OCCO2 | 78.5% (active)
20 | O=C(Cc1ccc(Cl)cc1)NNS(=O)(=O)c1ccc([N+](=O)[O-])cc1 | 275% (active)

Row | SMILES | activation
21 | OCCN(CCO)c1nc(N2CCCCC2)c2nc(N(CCO)CCO)nc(N3CCCCC3)c2n1 | 7.69% (inactive)
22 | Cc1ccc(CN2CCN(Cc3ccc(-n4cccn4)cc3C)CC2CCO)cc1 (centres undefined) | 108% (active)
23 | N#C/C(=C(/O)COC(=O)COc1ccc(Cl)cc1)c1nc2ccccc2[nH]1 | 13.2% (active)
24 | O=c1cc2oc3cc(O)c(O)cc3c(-c3ccccc3O)c-2cc1O | 16.1% (active)
25 | NC(N)=NCc1cccc(I)c1 | 7.58% (inactive)
26 | O=C(CCN1C(=O)/C(=C/c2ccccc2)SC1=S)NNC(=O)c1cccnc1 | 6.78% (inactive)
27 | CC(=O)c1cccc(NC(=O)Cn2nc(-c3ccccc3Cl)ccc2=O)c1 | 11.2% (inactive)
28 | CSc1nc2ccccc2n1CC(=O)Nc1c(C)cccc1C | 12.7% (active)
29 | Cc1ccccc1NS(=O)(=O)c1ccc(OCC(=O)N2CCCCC2)cc1 | 6.33% (inactive)
30 | CN(C)CCNc1ccc2ncn3c4ccc(O)cc4c(=O)c1c23 | 11.4% (inactive)
31 | COc1cc(/C=C2\CCC(C)C3=C(c4cc(OC)c(OC)c(OC)c4)C(C#N)=C(N)OC32)cc(OC)c1OC (centres undefined) | 36.4% (active)
32 | O=S(=O)(/N=C(/Nc1nc2ccccc2s1)c1ccccc1)c1ccc(F)cc1 | 11.4% (inactive)
33 | CCOP(=O)(OCC)/C(=N/OC(=O)c1ccc(OC)cc1)C(N)=O | 11.7% (active)
34 | Oc1sc(C=Nc2ccccc2)c2ccccc12 | 12.9% (active)
35 | COCCCNc1c2c3c(cccc3[nH]c1=O)C(=O)c1ccccc1-2 | 13.2% (active)
36 | CCN1CC=C2C(C#N)=C(N)C(C#N)(C#N)C(c3cc(Cl)ccc3Cl)C2C1 (centres undefined) | 253% (active)
37 | COc1ccc(OC)c(NC(=O)c2cc(S(=O)(=O)N(C)C)ccc2N2CCCC2)c1 | 7.08% (inactive)
38 | COc1ccc(C2OC34CCCCC3C(C#N)(C#N)C2(C#N)C(=N)O4)cc1 (centres undefined) | 5.98% (inactive)
39 | Cc1cc(Cl)ccc1OCC(=O)Nc1nc(-c2cccs2)cs1 | -1.8% (inactive)
40 | COc1ccc(OCC(=O)OCCNC(=O)c2cccnc2)cc1 | 5.53% (inactive)

Row | SMILES | activation
41 | CC(C)(C)C(=O)/C=c1\s/c(=C\c2ccc(-c3ccc([N+](=O)[O-])cc3)o2)c(=O)n1CC(=O)NC(N)=O | 46.3% (active)
42 | N#CC1=C(N)Oc2cc(O)c(Cl)cc2C1c1ccccc1F (centres undefined) | 162% (active)
43 | O=C(N/N=C/c1ccccc1OC(=O)c1ccc2c(c1)OCO2)c1cccc(F)c1 | 52.1% (active)
44 | C/C(=N/NC(=O)c1ccncc1)c1cc2ccc(O)cc2oc1=O | 4.52% (inactive)
45 | Cc1ccc(NC(=O)CC2SC3=NCCCN3C2=O)c(C)c1 (centres undefined) | 9.67% (inactive)
46 | COC(=O)[C@@]1(Cc2ccc(OC)cc2)[C@@H]2C(=CC(=O)[C@H]2CC(=O)C(=O)N2CCCC2)CN1C(=O)c1ccccc1 | 36% (active)
47 | CCOC(=O)Cc1csc(NC(=O)c2sc3nc4cc(C)ccc4cc3c2N)n1 | 71.2% (active)
48 | O=C(O)CCCN1C(=O)/C(=C/c2cn(-c3ccccc3)nc2-c2cccs2)SC1=S | 150% (active)
49 | CNC(=S)N1N=C(c2ccc(Br)cc2)CC1c1ccc(N(C)C)cc1 (centres undefined) | 31% (active)
50 | CNc1ccccc1C(C)(C)c1cc(C)[nH]n1 | 28.3% (active)
51 | COc1ccc(CCNC(=O)CN(C)S(=O)(=O)c2ccc3c(c2)CCC(=O)N3)cc1OC | 8.22% (inactive)
52 | CCC(C)[C@H](NC(=O)N1CCC(C)CC1)C(=O)OC (some centres undefined) | 11.1% (inactive)
53 | O=C(O)c1ccc(O)c(O)c1 | 7.5% (inactive)
54 | COc1ccc2c(c1)c(/C=C/c1cc[n+](C)cc1)cn2C | 4.1% (inactive)
55 | Cc1nc(C)c2c(c1C(F)(F)F)-c1ccccc1C2(F)F | 9.1% (inactive)
56 | CCC1OC23CCCCC2C(C#N)(C(=N)O3)C1(C#N)C#N (centres undefined) | 10.4% (inactive)
57 | Cc1cc(/C=C2\SC(=S)N(C)C2=O)c(C)n1-c1ccccc1O | 33% (active)
58 | CCOCCc1nnc(NC(=O)COC)s1 | 3.67% (inactive)
59 | CCN(CC)c1ccc(C=Nc2cc(C)ccc2C)c(O)c1 | 15.7% (active)
